Bioassay records: PubChem BioAssay, several laboratories
A selection: hits, their analogues and other compounds. The true share with any hit is near 4.3%.
B2AR ag: beta2AR agonists driving receptor internalization, primary screen, cell-based, FAP fluorogen, flow cytometry; 0.43% of 340,000 active; Beta-2 adrenergic receptor (Homo sapiens), P07550; AID 504454, 2011; Am2.2-beta2AR cells; response, % (test concentration not listed);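 active means response above a set limit, near 3 SD of response in nonfluorescent compounds, cut at about 42% in these data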
Target sequence (P07550 whole entry, looked up): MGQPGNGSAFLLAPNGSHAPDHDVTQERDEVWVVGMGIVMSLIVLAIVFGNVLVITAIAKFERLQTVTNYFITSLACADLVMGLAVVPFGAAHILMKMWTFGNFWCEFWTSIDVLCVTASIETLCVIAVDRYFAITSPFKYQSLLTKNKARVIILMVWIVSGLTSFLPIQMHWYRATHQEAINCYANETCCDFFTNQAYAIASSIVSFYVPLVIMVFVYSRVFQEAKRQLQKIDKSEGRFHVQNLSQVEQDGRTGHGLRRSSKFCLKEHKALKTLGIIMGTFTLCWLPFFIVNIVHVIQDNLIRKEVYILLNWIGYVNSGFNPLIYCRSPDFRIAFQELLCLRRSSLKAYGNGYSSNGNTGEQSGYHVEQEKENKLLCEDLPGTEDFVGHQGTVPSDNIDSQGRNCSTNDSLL
TAAR1 antag: human TAAR1 antagonists, primary screen, Fluo-8 calcium fluorescence, CHO RD-HGA16 cells; Trace amine-associated receptor 1 (Homo sapiens), Q96RJ0; antagonist; inhibition, % at 3 µM; 1.5% of 360,000 active;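 active means inhibition above a per-plate cutoff, the mean inhibition of test compounds on that plate plus 3 SD, cut at about 49% in these data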;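 further: 0% = DMSO plus EC80 beta-PEA response and 100% = DMSO alone without agonist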
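Material: RD-HGA16 CHO cells with stable hTAAR1 and Gα16; Dosing: single nominal final test compound concentration of 3 µM; Schedule: seeding 17-24 h prior, 75-min 37 °C, 30-min RT dye loading; Detection: kinetic Fluo-8 calcium fluorescence measurement; Measure: % inhibition from peak post-agonist over basal fluorescence ratio; Benchmarks: vehicle and agonist controls.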
HTR2A ag: mouse Htr2a agonists via beta-arrestin recruitment, primary screen, cell-based, luminescence. 5-hydroxytryptamine receptor 2A (Mus musculus), P35363. activation, % at 7.6 µM. CHO-K1 mHTR2A beta-arrestin complementation; percent of 30 µM serotonin response. 0.66% of 360,000 active;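 active means activation above a run cutoff, the mean activation of all tested compounds plus 3 SD, cut at about 14% in these data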;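 further: 0% = plate median of compound wells and 100% = 30 µM serotonin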
TAAR1 agonist: human TAAR1 agonists, primary screen, Fluo-8 calcium fluorescence, CHO RD-HGA16 cells | activation, % at 3 µM | AID 624467, 2012 | vehicle wells 0%, saturating PEA agonist 100% | 0.99% of 360,000 active;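 active means activation above the mean activation of all test compounds in the run plus 3 SD, cut at about 38% in these data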
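Assay system: CHO-derived RD-HGA16 cells with stable Gα16 and human TAAR1; timing: 17-24 h seeding, 75 min 37 °C dye, 30 min RT; read-out: % activation from peak over basal fluorescence ratio, DMSO-to-PEA scaled; measured by: kinetic Fluo-8 calcium fluorescence; benchmarks: low control DMSO, high control PEA (EC100); doses: 3 µM single concentration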
MC4R barr agon: MC4R agonists recruiting beta-arrestin, primary screen, cell-based, luminescence, agonist arm of biased-ligand search; Melanocortin receptor 4 (Homo sapiens), P32245; U2OS MC4R beta-arrestin complementation; percent of melanotan II response, DMSO zero; activation, % at 8.9 µM; 0.98% of 360,000 active; AID 540308, 2011;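 active means activation above a per-plate cutoff, the mean activation of sample wells on that plate plus 3 SD, cut at about 8% in these data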
MC4R antagonist: MC4R antagonists of cAMP signaling, primary screen, cell-based, TR-FRET, antagonist arm of biased-ligand search; AID 540295, 2011; inhibition, % at 6.5 µM; MC4R-expressing cells, MTII-stimulated cAMP, LANCE TR-FRET; 0.48% of 360,000 active; Melanocortin receptor 4 (Homo sapiens), P32245;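 active means inhibition above its plate's cutoff, the mean of tested wells on that plate plus 3 SD, cut at about 29% in these data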;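 further: 0% = Melanotan II alone and 100% = Melanotan II plus saturating MCL0020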
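system = U2OS cells with stable human MC4R expression | also added = Melanotan II challenge after compound preincubation | dosing = one concentration, 6.5 µM nominal | incubation = compound 30 min, challenge 1 h, detection 1 h | measured by = TR-FRET with Eu-cAMP and labeled anti-cAMP, 671 nm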
TAAR1 ag conf: human TAAR1 agonists, retest of hits, confirmation, Fluo-8 calcium fluorescence, CHO RD-HGA16 cells; shares compounds with TAAR1 agonist; scaled: DMSO 0%, maximal phenethylamine 100%; activation, % at 3 µM; 82% of 2,400 active; AID 651783, 2012;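 active means activation above a cutoff set at the run's mean compound activation plus 3 SD, cut at about 39% in these data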
Ga16 ag counter: nonselective calcium mobilization agonists, CHO-Ga16 cells, counter-screen for hTAAR1 agonist project, cell-based, fluorescence, CHO-Ga16 parental line; 50% of 2,400 active; AID 651787, 2012; Fluo-8 calcium fluorescence; normalized to maximal ATP response, DMSO zero; activation, % at 3 µM; shares compounds with TAAR1 agonist;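 active means activation above the run cutoff, the mean activation over all tested wells plus 3 SD, cut at about 12% in these data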;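 further: 0% = DMSO wells and 100% = maximal ATP response on the peak over basal ratio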
TAAR1 desens: TAAR1 desensitization by agonist hits, confirmation, counter-screen for TAAR1 agonist project, cell-based, fluorescence, tachyphylaxis | inhibition, % at 3 µM | CHO RD-HGA16 hTAAR1, Fluo-8 calcium, beta-PEA response inhibition | shares compounds with TAAR1 agonist | 46% of 2,400 active;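 active means inhibition above the run cutoff, the mean inhibition of all test compounds plus 3 SD, cut at about 49% in these data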;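 further: beta-PEA stimulus applied at its EC80; loss of beta-PEA calcium signal after compound pretreatment read as receptor desensitization; 0% = DMSO with beta-PEA at EC80 and 100% = DMSO alone without agonist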
Ga16 antag count: inhibition of ATP-evoked calcium response in CHO-Ga16 cells, counter-screen for TAAR1 agonist project, cell-based, fluorescence; shares compounds with TAAR1 agonist; CHO-Ga16 ATP-induced calcium, Fluo-8 fluorescence; inhibition, % at 3 µM; 39% of 2,400 active; AID 651952, 2012;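 active means inhibition above the plate's mean compound inhibition plus 3 SD, computed per plate, cut at about 22% in these data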;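 further: 0% = EC80 ATP with DMSO and 100% = DMSO wells without ATP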
Starred values were filed as active, the others as inactive; i = inactive; x = no result shown.

SMILES	B2AR ag	TAAR1 antag	HTR2A ag	TAAR1 agonist	MC4R barr agon	MC4R antagonist	TAAR1 ag conf	Ga16 ag counter	TAAR1 desens	Ga16 antag count
CC(Sc1nnc(C2CC2)n1C)C(=O)Nc1ccc(N2CCOCC2)cc1 (configuration not stated)	0	-20	1	0	1	2	x	x	x	x
O=[N+]([O-])c1cc(Cl)ccc1N1CCCC1	0	13	-2	6	-1	0	x	x	x	x
Cc1ccc(Nc2nc(N)nc(N)c2N=O)cc1Cl	x	-1	0	75*	x	x	109*	29*	37	1
CCCCOc1ccc(CSC(=N)N)cc1Cl	26	1	-7	100*	7	3	109*	55*	61*	27*
CC(C)(C)NC(=O)CN(C(=O)CNS(=O)(=O)c1ccc(Cl)cc1)c1ccc2c(c1)OCCO2	-4	6	-6	72*	0	1	100*	45*	25	8
O=C(Nc1ccc(N2CCCCC2)cc1)c1ccc(F)cc1	2	85*	1	98*	2	-2	53*	13*	18	18
CC(=O)N1CCOc2ccc(S(=O)(=O)N3CCC(C(=O)NCc4ccc(C)cc4)CC3)cc21	-2	-10	-4	0	-1	5	x	x	x	x
COC(=O)[C@]12C[C@H](CC(=O)NCc3ccc(C)o3)C(=O)N(Cc3ccc4c(c3)OCO4)C1=C[C@H](COCc1ccccc1)O[C@@H]2C	x	-22	x	-1	x	x	x	x	x	x
CCOC(=O)N1CCN(C(=O)CN2C(=O)COc3ccc(S(=O)(=O)N4CCOCC4)cc32)CC1	1	-10	6	1	-1	21	x	x	x	x
O=C(Nc1nc(-c2ccccn2)cs1)c1cccc(S(=O)(=O)N2CCOCC2)c1	-4	22	-4	11	1	8	x	x	x	x
O=C(NCCC1=CCCCC1)c1coc(=O)c(Br)c1	17	14	-3	62*	0	-1	48*	1	2	-1
Cc1cc(=O)[nH]c(SCC(=O)N2CCc3ccccc3C2)n1	0	56*	0	77*	-2	6	77*	5	20	12
COc1cc(CNCCc2ccccc2F)ccc1OCc1ccc(Cl)nc1	-3	36	0	73*	-2	-2	77*	10	57*	20
O=C(CC1C(=O)NCCN1CCCc1ccccc1)NCCc1ccccc1F (configuration not stated)	6	44	1	75*	-3	9	93*	1	72*	0
O=C(Nc1ccccc1F)N1CCc2ccccc2C1	19	-18	-1	50*	-1	19	40*	1	11	7
CC(C)(C)OC(=O)NCc1ccc(NC(=O)c2nc[nH]c2C(=O)NCCCCNC(=O)c2[nH]cnc2C(=O)Nc2ccc(CNC(=O)OC(C)(C)C)cc2)cc1	23	x	2	x	-1	15	x	x	x	x
CC(C)N1CCC(C)(C(=O)Nc2ccc(Cl)c(Cl)c2)C1 (configuration not stated)	x	-1	-9	4	-2	-1	x	x	x	x
COc1cccc(Nc2nc(NCCO)c3ccccc3n2)c1	14	34	-5	50*	-1	-1	80*	2	60*	2
CC(C)(C)OC(=O)N(Cc1ccccc1)Cc1ccccc1OCc1cccc(NC(=O)C2CCC2)c1	-2	2	-6	2	0	5	x	x	x	x
CN(CC(=O)Nc1ccccc1Cl)C(=O)COC(=O)CSc1ccc(Cl)cc1	-1	15	0	2	1	0	x	x	x	x
CCOc1ccccc1-c1nc(-c2ccc(NC(=O)c3ccc(Br)o3)cc2)no1	x	17	x	3	x	x	x	x	x	x
Cc1ccc(OC(=O)c2ccc(Br)o2)cc1	-4	60*	8	87*	0	5	51*	79*	41	51*
COC(=O)[C@]12C[C@H](CC(=O)N3CCCCC3)C(=O)N(CCC3=CCCCC3)C1=C[C@H](C(C)(C)C)O[C@@H]2C	x	-44	x	-2	x	x	x	x	x	x
O=C(COC(=O)c1ccc2ccccc2n1)Nc1ncc(C(F)(F)F)cc1Cl	11	9	6	-1	-1	16	x	x	x	x
O=C(NCc1ccco1)c1cc(-c2ccc(F)cc2)on1	-2	34	5	49*	1	0	2	2	-1	5
SMILES	B2AR ag	TAAR1 antag	HTR2A ag	TAAR1 agonist	MC4R barr agon	MC4R antagonist	TAAR1 ag conf	Ga16 ag counter	TAAR1 desens	Ga16 antag count
Cc1cc(/C=C2/NC(=O)NC2=O)c(C)n1-c1sc2c(c1C#N)CCCC2	10	-14	10	63*	-2	-2	46*	19*	-5	-2
COc1ccccc1Nc1nc(N)nc(CSc2nccn2C)n1	-3	6	0	7	0	6	x	x	x	x
CC(Cc1ccccc1)N/C=C1/CC(=O)NC1=O (configuration not stated)	10	54*	6	83*	1	4	91*	3	40	-2
COC(=O)c1cc(NC(=O)CN2C(=O)CSC2=O)ccc1Cl	-2	6	9	70*	0	-1	5	1	-7	2
COCCNC(=O)C1(C)CCCN(C(=O)c2c(F)ccc(C)c2F)C1 (configuration not stated)	x	-13	3	2	-2	4	x	x	x	x
O=C(NCCc1ccccc1)c1ccc2c(=O)[nH]c3c(C(=O)NCC4CCCO4)sc(=S)n3c2c1 (configuration not stated)	6	52*	11	65*	-2	22	90*	6	82*	22*
O=[N+]([O-])c1ccc(/C=C/C2=NN(c3ccccc3)C(c3ccco3)C2)cc1 (configuration not stated)	i	75*	-4	80*	-2	4	128*	198*	90*	95*
